Screens deposited in PubChem by Broad Institute.
PvdQ acylase: P. aeruginosa PvdQ acylase inhibitors, primary screen, biochemical, fluorescence, plate reader and imaging, single point; PvdQ acylase [Pseudomonas aeruginosa LESB58]; purified PvdQ acylase; inhibition, % at 10 µM; actives 0.063% (n = 340,000); in the data active = inhibition above about 30%, passing the limit was not always enough;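 also: 0% = vehicle neutral wells and 100% = reference inhibitor wells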
RAD54 inh: inhibitors of human RAD54 branch migration, primary screen, biochemical, fluorescence, single point; inhibition, % at 10.4 µM; RAD54 Holliday junction branch migration, FAM/BHQ fluorescence; actives 0.14% (n = 360,000);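 active = mean normalized replicate activity at least 40 and at least half of replicates scoring 40 or more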;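 also: 0% = median of neutral control wells and 100% = median of positive control wells; inhibitors cause a drop in the FAM fluorescence signal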
SR-BI HDL uptake: inhibitors of SR-BI mediated HDL lipid uptake, primary screen, ldlA[mSR-BI] cells, fluorescence, single point; ldlA[mSR-BI] CHO cells, DiI-HDL uptake fluorescence, 3 h; actives 0.96% (n = 320,000); inhibition, % at 12.5 µM; Scavenger receptor class B member 1 (Mus musculus), Q61009;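 active = mean replicate inhibition of at least 70% and a set share of replicates each scoring 70 or more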;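 also: 0% = median of neutral control wells and 100% = median of positive control wells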
Target sequence (Q61009 whole entry, looked up): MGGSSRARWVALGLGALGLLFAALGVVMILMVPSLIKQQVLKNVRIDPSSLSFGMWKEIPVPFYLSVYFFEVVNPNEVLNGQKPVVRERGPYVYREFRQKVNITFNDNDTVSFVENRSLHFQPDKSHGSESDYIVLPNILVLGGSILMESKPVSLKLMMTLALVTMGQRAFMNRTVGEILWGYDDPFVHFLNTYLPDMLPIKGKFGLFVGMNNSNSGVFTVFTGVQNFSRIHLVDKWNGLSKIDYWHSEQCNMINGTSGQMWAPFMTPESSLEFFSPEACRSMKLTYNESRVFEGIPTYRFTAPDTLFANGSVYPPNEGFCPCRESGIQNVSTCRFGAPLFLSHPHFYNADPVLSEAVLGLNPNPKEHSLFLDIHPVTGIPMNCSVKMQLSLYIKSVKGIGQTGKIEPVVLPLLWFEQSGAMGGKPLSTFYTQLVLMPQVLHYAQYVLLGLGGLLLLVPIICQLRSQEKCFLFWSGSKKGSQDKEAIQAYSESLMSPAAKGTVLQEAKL
S100A4 inh HTS: inhibitors of S100A4-myosin IIA peptide binding, primary screen, biochemical, fluorescence polarization, TAMRA-MyoIIA peptide. inhibition, % at 10.7 µM. actives 0.14% (n = 360,000). Protein S100-A4 (Homo sapiens), P26447;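 active = mean inhibition of at least 70% across replicates, with every replicate also reaching that level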
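Material: S100A4 monomer protein / Buffer or medium: 50 mM HEPES pH 7.2, 10 mM CaCl2, 100 mM KCl / Times: 5 min incubation before reading / Benchmarks: neutral control DMSO, positive control TFP / Reagent: labelled myosin peptide probe, 5 nM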
dFosB activator: activators of delta FosB homodimer, primary screen, biochemical, fluorescence polarization, TAMRA-CDK5 oligo, single point; actives 0.99% (n = 340,000); activation, % at 25 µM; Protein FosB (Mus musculus), P13346; AID 493131, 2011; purified delta FosB; percent of positive-control signal above neutral wells;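 active = mean activation above about 17%, with every replicate also reaching it, limit read from the data, passing the limit was not always enough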
SR-BI DiI-HDL act: activators of SR-BI mediated DiI-HDL uptake, primary screen, ldlA[mSR-BI] CHO cells, DiI fluorescence; 3 h; 100 = double the neutral-control signal; activation, % at 12.5 µM; actives 0.096% (n = 320,000);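 active = mean replicate activation of at least 60% and every replicate at or above 60%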;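 also: 0% = median plate neutral-control signal and 100% = twice that signal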
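Test system: SR-BI-overexpressing, LDLR-lacking CHO cells; Also added: labelled HDL, 10 µg/mL; Measured by: bottom-read cell fluorescence after medium removal, ex 550/em 595 nm; Timing: 3 h uptake period with compound, 37 °C; Buffer or medium: F12, 0.5% BSA, 25 mM HEPES; Doses: single compound concentration, delivered by pin transfer.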
Active calls of the source: *; ? = inconclusive; / = no result shown. Compounds with a hit are over-represented: about 1.6% of the library has one in this group of screens.

SMILES	PvdQ acylase	RAD54 inh	SR-BI HDL uptake	S100A4 inh HTS	dFosB activator	SR-BI DiI-HDL act
COc1ccc(S(=O)(=O)Nc2ccc3c(c2)CC(=O)N([C@@H](C)CO)C[C@H](C)[C@H](CN(C)Cc2ccc(C(=O)O)cc2)O3)cc1	/	5	/	-15	/	/
COc1ccccc1CCC(=O)NC1CCCN(c2ccc(C(F)(F)F)cn2)C1 (stereo unspecified)	-7	10	-19	-3	?	19
C[C@H](NC(=O)[C@@H]1[C@@H](CO)[C@@H]2Cn3c(ccc(-c4ccncc4)c3=O)[C@@H]2N1C)c1ccccc1	/	-5	/	9	/	/
COc1ccc(COc2cc(-c3cccc(OC)c3)nc3ccc(NC(=O)c4ccc(OC)cc4)cc23)cc1	-5	2	73*	0	?	-73
COc1cccc(NC(=O)c2cc(C(=O)Nc3cccc(OC)c3)n(C)n2)c1	7	10	78*	-1	4	-78
COc1ccc(/C=C/C(=O)NC(=S)NCCc2ccc(OC)c(OC)c2)cc1	-4	-3	83*	-3	7	-83
O=C(Nc1ccc(NC(=O)N2CCN(c3ccccc3O)CC2)cc1)N1CCN(c2ccccc2O)CC1	6	0	74*	7	-12	-74
COCC(=O)Nc1ccc2c(c1)C(=O)N(C)[C@@H]1CC[C@@H](CC(=O)NCC3CC3)O[C@H]1CO2	/	-19	/	0	/	/
C[C@H](CO)N1C[C@H](C)[C@@H](CN(C)Cc2ccc(C(F)(F)F)cc2)OCCCC[C@H](C)Oc2ccc(NC(=O)NC3CCCCC3)cc2C1=O	/	-2	/	7	/	/
Cc1ccc(NC(=O)C(C)OC(=O)CSc2ccccc2)cc1 (stereo unspecified)	9	-4	-12	0	-11	12
CCN1[C@@H]2c3ccc(C4=CCCCC4)c(=O)n3C[C@@H]2[C@@H](CO)[C@@H]1C(=O)NCc1cccc(OC)c1	/	-4	/	-2	/	/
CCC(=O)N(C)C[C@@H]1Oc2cc(-c3ccccc3F)ccc2S(=O)(=O)N([C@H](C)CO)C[C@@H]1C	/	3	/	-3	/	/
CO[C@H]1CN(C)C(=O)c2cc(NC(=O)c3cc(C)on3)ccc2OC[C@H](C)NC[C@H]1C	/	-8	/	11	/	/
O=C(C[C@@H]1CC[C@@H]2[C@H](COC[C@H](O)CN2C(=O)c2ccccn2)O1)NC1CCC1	/	-7	/	10	/	/
CN(C)c1ccc(C2CC(=O)OC3=C2C(=O)CC(C)(C)C3)cc1 (stereo unspecified)	5	/	-68	-1	10	68*
CCOc1ccc(-n2c(SCC(=O)Nc3ccc(CC)cc3)nc3n[nH]c(C)c3c2=N)cc1	-16	/	14	-36	?	-14
CCOc1ccc(CCNC(=O)c2nnn(CC(=O)Nc3ccc(OC)c(OC)c3)c2N)cc1OCC	-16	/	72*	-9	4	-72
CC(C)NC(=O)NCC[C@H]1CC[C@@H](NS(=O)(=O)c2ccc(-c3ccccc3)cc2)[C@H](CO)O1	/	2	/	17	/	/
COc1ccc(C)cc1NC(=O)NNC(=O)c1cc2ccccc2cc1O	7	-1	117*	-11	-2	-117
O=C(Nc1ccc(F)cc1)C1CC(=O)n2c(nc3ccccc32)N1 (stereo unspecified)	-6	-7	-17	/	4	17
O=C(c1cc(-c2ccc(Cl)cc2)on1)N1CCOCC1	-13	2	-13	-3	-7	13
Clc1ccc2c(N/N=C/c3cccc(Br)c3)ccnc2c1	9	2	22	-6	52*	-22
O=C(NNC(=S)NC1CCCCC1)c1cccs1	2	5	-5	/	-6	5
